Assay results as given in ChEMBL document CHEMBL4000163, “Pyrazole derived ultra-short antimicrobial peptidomimetics with potent anti-biofilm activity” (Eur J Med Chem, 2017).
In brackets after ≈: the same amount, converted by molar mass. Activity calls are given as the source filed them. The calls are words filed in the database; no cut-off is given here.

Columns and labels:
[1] = system: Escherichia coli; test: Antimicrobial activity against Escherichia coli KCTC 1682 incubated for 18 to 20 hrs by broth microdilution assay; format: functional; conditions: read-out: MIC100
Summary of the method: (§1)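 Broth microdilution in 1% peptone. Inoculum was 2 × 10⁶ CFU/mL mixed 1:1 with serial 2-fold peptide dilutions and incubated 18–20 h at 37 °C. Growth was read as absorbance at 600 nm; MIC is the lowest peptide concentration giving 100% growth inhibition.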

[2] = system: Pseudomonas aeruginosa; test: Antimicrobial activity against Pseudomonas aeruginosa KCTC 1637 incubated for 18 to 20 hrs by broth microdilution assay; format: functional; conditions: read-out: MIC100; summary of the method: as §1
[3] = system: Staphylococcus epidermidis; test: Antimicrobial activity against Staphylococcus epidermidis KCTC 1917 incubated for 18 to 20 hrs by broth microdilution assay; format: functional; conditions: read-out: MIC100; summary of the method: as §1
[4] = Therapeutic index, ratio of MHC for sheep RBC to MIC for Staphylococcus epidermidis KCTC 1917
[5] = Therapeutic index, ratio of MHC for sheep RBC to MIC for Staphylococcus aureus KCTC 1621
[6] = system: NIH3T3; test: Cytotoxicity against mouse NIH/3T3 cells up to 64 ug/mL after 2 days by MTT assay; format: cell-based; conditions: nih3t3, 48 h
Summary of the method: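 Cells in DMEM with 10% FBS seeded at 2×10^4 cells/well and incubated 24 h at 37 °C, 5% CO₂. Serial 2-fold peptide dilutions were added for 2 days, then MTT for 4 h. Formazan was dissolved in 20% SDS/0.01 M HCl and read at 570 nm. Survival is expressed as a percentage of untreated cells.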

[7] = system: Staphylococcus aureus; test: Antibacterial activity against methicillin resistant Staphylococcus aureus CCARM 3090 after 18 to 20 hrs by broth microdilution assay; format: functional; conditions: read-out: MIC100
Summary of the method: (§2)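 Broth microdilution in 1% peptone: bacteria at 2 × 10⁶ CFU/mL mixed 1:1 with serial 2-fold peptide dilutions, 18-20 h at 37 °C; growth read as absorbance at 600 nm. MIC taken as lowest concentration giving 100% growth inhibition.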

[8] = system: Pseudomonas aeruginosa; test: Antibacterial activity against multidrug-resistant Pseudomonas aeruginosa CCARM 2109 after 18 to 20 hrs by broth microdilution assay; format: functional; conditions: read-out: MIC100; summary of the method: as §2
[9] = system: Staphylococcus aureus; test: Antimicrobial activity against Staphylococcus aureus KCTC 1621 in presence of NaCl; format: functional
Summary of the method: (§3)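 MIC by microdilution with 2 × 10⁶ CFU/ml S. aureus KCTC 1621 in LB medium supplemented with physiological salt: 150 mM NaCl, 1 mM MgCl₂ or 2.5 mM CaCl₂; growth inhibition endpoint as in the standard MIC assay.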

[10] = system: Escherichia coli; test: Antimicrobial activity against Escherichia coli KCTC 1682 in presence of MgCl2; format: functional
Summary of the method: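 MIC in LB medium with added 150 mM NaCl, 1 mM MgCl₂ or 2.5 mM CaCl₂. Inoculum of 2 × 10⁶ CFU/mL with peptide. Otherwise as the broth microdilution MIC assay; MIC is the lowest concentration giving 100% growth inhibition.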

[11] = system: Staphylococcus aureus; test: Antimicrobial activity against Staphylococcus aureus KCTC 1621 in presence of CaCl2; format: functional; summary of the method: as §3
[12] = system: Pseudomonas aeruginosa; test: Antibiofilm activity against multidrug-resistant Pseudomonas aeruginosa CCARM 2095 after 24 hrs by crystal violet staining based method; format: functional; conditions: CCARM 2095, 24 h
Summary of the method: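 MDRPA 2095 (1×10^6 cfu/mL) in MHB with 0.2% glucose, 24 h at 37 °C with or without peptide (2-fold dilutions, 1-64 µg/mL), six wells each. Wells washed with PBS, methanol-fixed, stained with 0.1% crystal violet 5 min, stain resolubilized in 95% ethanol, absorbance at 600 nm.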

[13] = system: Escherichia coli; test: Induction of inner membrane permeabilisation in Escherichia coli ML-35 assessed as ONPG hydrolysis up to 30 ug/ml by beta-galactosidase enzyme coupled spectrophotometric analysis; format: functional
Summary of the method: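 E. coli ML-35 (constitutive cytoplasmic β-galactosidase, lactose permease-deficient) washed and resuspended to OD600 0.5 in 10 mM sodium phosphate pH 7.4, 100 mM NaCl, with 1.5 mM ONPG. o-Nitrophenol release tracked spectrophotometrically over time after peptide addition at various concentrations.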

[14] = system: RAW264.7; test: Antiinflammatory activity in mouse RAW264.7 cells assessed as inhibition of LPS-induced nitric oxide production after 24 hrs by Griess method; format: functional, cell-based
Summary of the method: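 RAW264.7 macrophages (5×10^5 cells/mL) stimulated with LPS (20 ng/mL), with or without peptide, for 24 h. Supernatants were mixed 1:1 with Griess reagent (1% sulfanilamide, 0.1% naphthylethylenediamine, 2% phosphoric acid) for 10 min at room temperature, read at 540 nm, and quantified against an NaNO₂ standard curve. Mean ± SEM of technical triplicates, ANOVA with Bonferroni post-test.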

[15] = system: RAW264.7; test: Antiinflammatory activity in mouse RAW264.7 cells assessed as inhibition of LPS-induced TNF-alpha production at 32 ug/mL preincubated with cells followed by LPS addition measured after 6 hrs by ELISA; format: functional
Summary of the method: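 RAW264.7 cells seeded at 5 × 10⁴ cells/well, left overnight, then given peptide at 37 °C. Unbound peptide was washed off with PBS (five washes) before LPS (20 ng/mL) was added for 6 h at 37 °C. TNF-α in the samples was measured by mouse ELISA. Mean ± SEM of technical triplicates, one-way ANOVA with Bonferroni post-test.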

[16] = system: RAW264.7; test: Antiinflammatory activity in mouse RAW264.7 cells assessed as inhibition of LPS-induced iNOS mRNA expression at 16 ug/mL after 6 hrs by RT-PCR method; format: functional, cell-based
Summary of the method: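 RAW264.7 cells plated at 5×10^5 cells/well and cultured overnight. They were stimulated with 20 ng/mL LPS, with or without peptide, in DMEM with 10% bovine serum, for 3 h (TNF-α) or 6 h (iNOS). Total RNA was reverse-transcribed with oligo(dT)15 primers and amplified for 30 cycles (annealing 55 °C). mRNA was analysed by PCR.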

[17] = system: Staphylococcus aureus; test: Potency index, ratio of LL-37 MIC100 to compound MIC100 for Staphylococcus aureus KCTC 1621; format: functional
[18] = system: Staphylococcus aureus; test: Potency index, ratio of melittin MIC100 to compound MIC100 for Staphylococcus aureus KCTC 1621; format: functional
[19] = system: Staphylococcus aureus; test: Potency index, ratio of melittin MIC100 to compound MIC100 for methicillin resistant Staphylococcus aureus CCARM 3089; format: functional
[20] = system: Staphylococcus aureus; test: Potency index, ratio of melittin MIC100 to compound MIC100 for methicillin resistant Staphylococcus aureus CCARM 3095; format: functional
[21] = system: Staphylococcus aureus; test: Antimicrobial activity against Staphylococcus aureus KCTC 1621 using 4 hrs trypsin incubated compound measured after overnight incubation by radial diffusion assay; format: functional
Summary of the method: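 Radial diffusion: mid-log cells (2×10^6 CFU/ml in LB) in 0.7% agarose. Peptide stock (10 mg/mL) added to trypsin in PBS (0.2 µg/mL), 4 h at 37 °C, stopped by liquid-nitrogen freezing; 10 µL on paper discs on the plates, overnight at 37 °C. Clearance-zone diameters measured.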

N=C(N)NCCC[C@H](NC(=O)c1nn(CCc2cccc3ccccc23)cc1NC(=O)[C@H](CCCNC(=N)N)NC(=O)c1nn(CCc2cccc3ccccc23)cc1N)C(N)=O
MIC [1]: 32 µg/mL (≈ 37.4 µM) | MIC [2]: 8 µg/mL (≈ 9.35 µM) | MIC [3]: 32 µg/mL (≈ 37.4 µM) | TI [4]: 53.9 | TI [5]: 53.9 | Activity [6]: Non-Toxic | MIC [7]: 8 µg/mL (≈ 9.35 µM) | MIC [8]: 8 µg/mL (≈ 9.35 µM) | MIC [9]: 4 µg/mL | MIC [10]: 32 µg/mL | MIC [11]: 8 µg/mL | IC90 [12]: 16 µg/mL (≈ 18.7 µM) | Activity [13]: Active | inhibition [14]: Dose-dependent effect | inhibition at 32 µg/mL [15]: > 50% | inhibition [16]: Active | Ratio [17]: 8 | Ratio [18]: 4 | Ratio [19]: 2 - 4 | Ratio [20]: 2 - 4 | Activity [21]: Active
